How the values were obtained:
[1] = test system: Hepatitis B virus; experiment: Antiviral activity against Hepatitis B virus infected in human HepG2.2.15 cells assessed as cell survival at 75 uM after 9 days (reference value: 100%); type: functional; settings: HepG2 2.2.15, 216 h
How it was run: (§1)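 HepG2.2.15 cells (MEM, 10% FBS, 380 µg/ml G418, 37 °C, 5% CO2) seeded at 1×10^5 cells/ml, cultured 24 h, then exposed to various drug concentrations; drug-containing medium renewed every 3 d. OD read at 450 nm after 9 days; percent cell death calculated; CC50 = concentration killing 50% of cells. Means of at least two experiments.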

[2] = test system: Hepatitis B virus; experiment: Antiviral activity against Hepatitis B virus infected in human HepG2.2.15 cells assessed as inhibition of HBeAg secretion at 75 uM after 9 days by ELISA; type: functional; settings: HepG2 2.2.15, 216 h
How it was run: (§2)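 HepG2.2.15 cells (MEM, 10% FBS, 380 µg/ml G418) seeded at 1×10^5 cells/ml, held 24 h at 37 °C, then treated with various drug concentrations; medium with drug renewed every 3 d for up to 9 d. Culture medium sampled on days 3, 6 and 9, stored at -20 °C, and assayed for secreted antigen. Lamivudine as positive control; IC50 = 50% inhibition of secretion; means of at least two experiments.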

[3] = test system: Hepatitis B virus; experiment: Antiviral activity against Hepatitis B virus infected in human HepG2.2.15 cells assessed as inhibition of HBsAg secretion at 37.5 uM after 6 days by ELISA; type: functional; settings: HepG2 2.2.15, 144 h; how it was run: as §2
[4] = test system: Hepatitis B virus; experiment: Antiviral activity against Hepatitis B virus infected in human HepG2.2.15 cells assessed as inhibition of HBV DNA copies per uL at 150 uM after 9 days by real-time fluorescence quantitative PCR analysis; type: functional; settings: HepG2 2.2.15, 216 h
[5] = test system: Hepatitis B virus; experiment: Antiviral activity against Hepatitis B virus infected in human HepG2.2.15 cells assessed as cell survival at 37.5 uM after 9 days (reference value: 100%); type: functional; settings: HepG2 2.2.15, 216 h; how it was run: as §1
[6] = test system: Hepatitis B virus; experiment: Antiviral activity against Hepatitis B virus infected in human HepG2.2.15 cells assessed as inhibition of HBeAg secretion at 37.5 uM after 6 days by ELISA; type: functional; settings: HepG2 2.2.15, 144 h; how it was run: as §2
[7] = test system: Hepatitis B virus; experiment: Antiviral activity against Hepatitis B virus infected in human HepG2.2.15 cells assessed as inhibition of HBeAg secretion by ELISA; type: functional, organism-based; settings: HepG2 2.2.15; how it was run: as §2
[8] = test system: Hepatitis B virus; experiment: Antiviral activity against Hepatitis B virus infected in human HepG2.2.15 cells assessed as inhibition of HBV DNA copies per uL at 37.5 uM after 9 days by real-time fluorescence quantitative PCR analysis; type: functional; settings: HepG2 2.2.15, 216 h
[9] = test system: Hepatitis B virus; experiment: Antiviral activity against Hepatitis B virus infected in human HepG2.2.15 cells assessed as inhibition of HBeAg secretion at 37.5 uM after 3 days by ELISA; type: functional; settings: HepG2 2.2.15, 72 h; how it was run: as §2
[10] = test system: Hepatitis B virus; experiment: Antiviral activity against Hepatitis B virus infected in human HepG2.2.15 cells assessed as inhibition of HBsAg secretion at 37.5 uM after 9 days by ELISA; type: functional; settings: HepG2 2.2.15, 216 h; how it was run: as §2
[11] = Selectivity index, ratio of CC50 for human HepG2.2.15 cells to IC50 for Hepatitis B virus infected in human HepG2.2.15 cells assessed as inhibition of HBsAg secretion; type: functional
How it was run: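 Selectivity index computed as CC50/IC50, with CC50 from cell death of HepG2.2.15 cells after 9 days of treatment (OD 450 nm) and IC50 from 50% inhibition of HBeAg or HBsAg secretion in the same cells; medium with drug renewed every 3 d.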

[12] = test system: Hepatitis B virus; experiment: Antiviral activity against Hepatitis B virus infected in human HepG2.2.15 cells assessed as inhibition of HBV DNA copies per uL at 300 uM after 6 days by real-time fluorescence quantitative PCR analysis; type: functional; settings: HepG2 2.2.15, 144 h
[13] = test system: Hepatitis B virus; experiment: Antiviral activity against Hepatitis B virus infected in human HepG2.2.15 cells assessed as inhibition of HBeAg secretion at 150 uM after 3 days by ELISA; type: functional; settings: HepG2 2.2.15, 72 h; how it was run: as §2
[14] = test system: Hepatitis B virus; experiment: Antiviral activity against Hepatitis B virus infected in human HepG2.2.15 cells assessed as inhibition of HBsAg secretion by ELISA; type: functional, organism-based; settings: HepG2 2.2.15; how it was run: as §2
[15] = test system: Hepatitis B virus; experiment: Antiviral activity against Hepatitis B virus infected in human HepG2.2.15 cells assessed as inhibition of HBV DNA copies per uL at 150 uM after 6 days by real-time fluorescence quantitative PCR analysis; type: functional; settings: HepG2 2.2.15, 144 h
[16] = test system: Hepatitis B virus; experiment: Antiviral activity against Hepatitis B virus infected in human HepG2.2.15 cells assessed as inhibition of HBeAg secretion at 300 uM after 6 days by ELISA; type: functional; settings: HepG2 2.2.15, 144 h; how it was run: as §2
[17] = test system: Hepatitis B virus; experiment: Antiviral activity against Hepatitis B virus infected in human HepG2.2.15 cells assessed as inhibition of HBsAg secretion at 300 uM after 9 days by ELISA; type: functional; settings: HepG2 2.2.15, 216 h; how it was run: as §2
[18] = test system: Hepatitis B virus; experiment: Antiviral activity against Hepatitis B virus infected in human HepG2.2.15 cells assessed as inhibition of HBeAg secretion at 300 uM after 9 days by ELISA; type: functional; settings: HepG2 2.2.15, 216 h; how it was run: as §2

IC50 [7] [µM] | IC50 [14] [µM] | SMILES | viability at 75 µM [1] [%] | inhibition at 75 µM [2] [%] | inhibition at 37.5 µM [3] [%] | inhibition at 150 µM [4] [%] | viability at 37.5 µM [5] [%] | inhibition at 37.5 µM [6] [%] | inhibition at 37.5 µM [8] [%] | inhibition at 37.5 µM [9] [%] | inhibition at 37.5 µM [10] [%] | Ratio CC50/IC50 [11] | inhibition at 300 µM [12] [%] | inhibition at 150 µM [13] [%] | inhibition at 150 µM [15] [%] | inhibition at 300 µM [16] [%] | inhibition at 300 µM [17] [%] | inhibition at 300 µM [18] [%]
6.2 | 14.2 | O=C(/C=C/c1ccc2c(c1)OCO2)O/N=C/c1ccccn1 | 72.9 | 89.8 | 55.4 | 72.2 | 79.3 | 66.5 | 58.4 | 31.7 | 70.7 | 17.85 | 68.8 | 55.9 | 61.6 | 85.1 | 93 | 96.4
72.9 | 62.8 | COc1cc(/C=C/C(=O)O/N=C/c2ccccn2)cc2c1OCO2 | 94.2 | 57.3 | 25.3 | 54.5 | 101 | 22.7 | 36.7 | 17.8 | 30.4 | 10.27 | 52.9 | 45.5 | 44.8 | 75.4 | 81.3 | 82.6
75.3 | 63.5 | COc1cc(/C=C/C(=O)O/N=C/c2ccco2)cc2c1OCO2 | 95.4 | 56.9 | 24.9 | 52 | 109 | 30.7 | 30.5 | 24.9 | 36.5 | 12.9 | 57.4 | 51.5 | 42.9 | 62 | 77.2 | 74.6
267 | 235 | Nc1ccn([C@@H]2CS[C@H](CO)O2)c(=O)n1 [LAMIVUDINE] | 95.9 | 34.2 | 7.98 | 81.6 | 118 | 12.8 | 69.4 | 10.1 | 25.2 | 2.42 | 71.6 | 23.9 | 66.8 | 39.9 | 60.4 | 4

Reference: ChEMBL document CHEMBL3576819, “Design, synthesis, biological evaluation and molecular docking studies of phenylpropanoid derivatives as potent anti-hepatitis B virus agents” (Eur J Med Chem, 2015)
